Format in all cases: functional
The test system of assay [1] is Ureaplasma parvum. In words: Antimicrobial activity against Ureaplasma parvum SV14 isolate HPA32 after 48 hrs by modified broth microdilution technique. The settings on record: SV14 isolate HPA32, 48 h. Put shortly:
(§1)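 Full-plate broth microdilution in ureaplasma selective medium (10% porcine serum, urea, phenol red, starting pH 6.65). A doubling-dilution antibiotic gradient from 64 to 0.0625 mg/liter is run, with an antibiotic-free column. An overnight culture of unknown CCU is added 1:10, then titrated 10-fold at right angles. Plates are sealed and held 48 h at 37°C. The MIC is the lowest concentration preventing colour change, read at 10⁴ CCU relative to the antibiotic-free control.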

Assay [2] concerns Ureaplasma parvum. Put plainly: Antimicrobial activity against Ureaplasma parvum SV9 containing tetM gene. Put shortly:
as §1

The test system of assay [3] is Ureaplasma urealyticum. Put plainly: Antimicrobial activity against Ureaplasma urealyticum isolate HPA6 after 48 hrs by modified broth microdilution technique. To be noted: isolate HPA6, 48 h. Put shortly:
as §1

Assay [4] has as its system Ureaplasma parvum. In words: Antimicrobial activity against Ureaplasma parvum SV1 isolate UHWO10 after 48 hrs by modified broth microdilution technique. To be noted: SV1 isolate UHWO10, 48 h. Put shortly:
as §1

For assay [5], the system named is Ureaplasma parvum. Put plainly: Antimicrobial activity against Ureaplasma parvum isolate UHWJM after 48 hrs by modified broth microdilution technique. Put shortly: as §1
Assay [6] relates to Ureaplasma parvum. Put plainly: Antimicrobial activity against Ureaplasma parvum SV1 isolate UHWQ3 after 48 hrs by modified broth microdilution technique. The settings on record: SV1 isolate UHWQ3, 48 h. In outline: as §1
Assay [7] deals with Ureaplasma urealyticum. Put plainly: Antimicrobial activity against Ureaplasma urealyticum isolate HPA12 after 48 hrs by modified broth microdilution technique. To be noted: isolate HPA12, 48 h. In outline:
as §1

Assay [8] relates to Ureaplasma urealyticum. In words: Antimicrobial activity against Ureaplasma urealyticum isolate HPA3 after 48 hrs by modified broth microdilution technique. The settings on record: isolate HPA3, 48 h. In outline: as §1
The test system of assay [9] is Ureaplasma parvum. In words: Antimicrobial activity against Ureaplasma parvum SV6 isolate HPA23 after 48 hrs by modified broth microdilution technique. To be noted: SV6 isolate HPA23, 48 h. Put shortly:
as §1

The test system of assay [10] is Ureaplasma urealyticum. Put plainly: Antimicrobial activity against Ureaplasma urealyticum isolate HPA20 after 48 hrs by modified broth microdilution technique. To be noted: isolate HPA20, 48 h. In outline: as §1
Assay [11] concerns Ureaplasma urealyticum. Put plainly: Antimicrobial activity against Ureaplasma urealyticum isolate HPA17 after 48 hrs by modified broth microdilution technique. The settings on record: isolate HPA17, 48 h. In outline: as §1
Assay [12] has as its system Ureaplasma parvum. Put plainly: Antimicrobial activity against Ureaplasma parvum isolate UHWP2 after 48 hrs by modified broth microdilution technique. The settings on record: isolate UHWP2, 48 h. In outline: as §1
Assay [13] relates to Ureaplasma parvum. In words: Antimicrobial activity against Ureaplasma parvum SV1 isolate HPA18 after 48 hrs by modified broth microdilution technique. To be noted: SV1 isolate HPA18, 48 h. Put shortly: as §1

In brackets after ≈: the same amount, converted by molar mass. Where only a bound is given, the exact number is not on record here.

With `CN(C)[C@@H]1C(O)=C(C(N)=O)C(=O)[C@@]2(O)C(O)=C3C(=O)c4c(O)cccc4[C@@](C)(O)[C@H]3C[C@@H]12` [TETRACYCLINE], the MIC was 1 µg/mL (≈ 2.25 µM) in assay [1]; above 64 µg/mL in assay [2]; 2 µg/mL (≈ 4.5 µM) in assay [3]; 1 µg/mL (≈ 2.25 µM) in [4]; 2 µg/mL (≈ 4.5 µM) in assay [5]; 1 µg/mL (≈ 2.25 µM) in [6]. Also, the minimum inhibitory concentration (MIC) is 2 µg/mL (≈ 4.5 µM) in assay [7]; 2 µg/mL (≈ 4.5 µM) in assay [8]; 64 µg/mL (≈ 144 µM) in assay [9]; 2 µg/mL (≈ 4.5 µM) in [10]; 1 µg/mL (≈ 2.25 µM) in assay [11]; 2 µg/mL (≈ 4.5 µM) in assay [12]. In addition, the MIC in [13] amounted to 2 µg/mL (≈ 4.5 µM).
Turning to `C[C@H]1c2cccc(O)c2C(=O)C2=C(O)[C@]3(O)C(=O)C(C(N)=O)=C(O)[C@@H](N(C)C)[C@@H]3[C@@H](O)[C@@H]21.O` [DOXYCYCLINE], the MIC in [1] came out at 0.25 µg/mL; in assay [2], 64 µg/mL; in assay [3], 0.5 µg/mL; in [4] it was 0.25 µg/mL; in assay [5], 0.5 µg/mL; in assay [6], 0.25 µg/mL. Also, the MIC turned out to be 0.5 µg/mL in assay [7]; 0.5 µg/mL in [8]; 16 µg/mL in [9]; 0.5 µg/mL in assay [10]; 0.25 µg/mL in [11]; 0.5 µg/mL in [12]. Further, in [13], the MIC turned out to be 0.25 µg/mL.
Turning to `CC[C@H]1OC(=O)[C@H](C)[C@@H](O[C@H]2C[C@@](C)(OC)[C@@H](O)[C@H](C)O2)[C@H](C)[C@@H](O[C@@H]2O[C@H](C)C[C@H](N(C)C)[C@H]2O)[C@](C)(O)C[C@@H](C)CN(C)[C@H](C)[C@@H](O)[C@]1(C)O` [AZITHROMYCIN], the minimum inhibitory concentration (MIC) in assay [1] was below 0.25 µg/mL; in assay [3] it was below 0.25 µg/mL; in [4], 2 µg/mL (≈ 2.67 µM); in assay [5], below 0.25 µg/mL; in [6] it was below 0.25 µg/mL; in assay [7], below 0.25 µg/mL. Moreover, the minimal inhibitory concentration (MIC) in assay [8] was 0.5 µg/mL (≈ 0.668 µM); in [9], below 0.25 µg/mL; in assay [10], below 0.25 µg/mL; in assay [11], 0.5 µg/mL (≈ 0.668 µM); in [12] it was below 0.25 µg/mL; in assay [13], below 0.25 µg/mL.
As for `O=C(O)c1cn(C2CC2)c2cc(N3CCNCC3)c(F)cc2c1=O` [CIPROFLOXACIN], the MIC is below 2 µg/mL in assay [1]; 4 µg/mL (≈ 12.1 µM) in assay [3]; 4 µg/mL (≈ 12.1 µM) in assay [4]; 4 µg/mL (≈ 12.1 µM) in assay [5]; 4 µg/mL (≈ 12.1 µM) in assay [6]; 4 µg/mL (≈ 12.1 µM) in [7]. Further, the MIC in [8] is 4 µg/mL (≈ 12.1 µM); in assay [9] it was below 2 µg/mL; in assay [10], 4 µg/mL (≈ 12.1 µM); in assay [11], 4 µg/mL (≈ 12.1 µM); in assay [12], 4 µg/mL (≈ 12.1 µM); in [13], 8 µg/mL (≈ 24.1 µM).
Consider `CC[C@H]1OC(=O)[C@H](C)[C@@H](O[C@H]2C[C@@](C)(OC)[C@@H](O)[C@H](C)O2)[C@H](C)[C@@H](O[C@@H]2O[C@H](C)C[C@H](N(C)C)[C@H]2O)[C@](C)(OC)C[C@@H](C)C(=O)[C@H](C)[C@@H](O)[C@]1(C)O` [CLARITHROMYCIN], for which the MIC in [1] was below 0.125 µg/mL; in assay [3], below 0.125 µg/mL; in assay [4], 4 µg/mL (≈ 5.35 µM); in assay [5] it was below 0.125 µg/mL; in assay [6], below 0.125 µg/mL; in [7] it was below 0.125 µg/mL. Further, the minimal inhibitory concentration (MIC) in assay [8], in assay [9], in assay [10], in assay [11], in [12] and in [13] was below 0.125 µg/mL in each case.
`CC[C@H]1OC(=O)[C@H](C)[C@@H](O[C@H]2C[C@@](C)(OC)[C@@H](O)[C@H](C)O2)[C@H](C)[C@@H](O[C@@H]2O[C@H](C)C[C@H](N(C)C)[C@H]2O)[C@](C)(O)C[C@@H](C)C(=O)[C@H](C)[C@@H](O)[C@]1(C)O` [ERYTHROMYCIN]: the MIC is 8 µg/mL (≈ 10.9 µM) in assay [1]; 4 µg/mL (≈ 5.45 µM) in assay [2]; 8 µg/mL (≈ 10.9 µM) in assay [3]; above 64 µg/mL in assay [4]; 4 µg/mL (≈ 5.45 µM) in assay [5]; 4 µg/mL (≈ 5.45 µM) in assay [6]. Moreover, the minimal inhibitory concentration (MIC) in assay [7] turned out to be 8 µg/mL (≈ 10.9 µM); in assay [8] it was 4 µg/mL (≈ 5.45 µM); in assay [9], 4 µg/mL (≈ 5.45 µM); in assay [10], 8 µg/mL (≈ 10.9 µM); in assay [11], 8 µg/mL (≈ 10.9 µM); in [12] it was 4 µg/mL (≈ 5.45 µM). Also, the MIC in assay [13] is 4 µg/mL (≈ 5.45 µM).

The values above are taken from ChEMBL document CHEMBL1649200, “Concurrent titration and determination of antibiotic resistance in ureaplasma species with identification of novel point mutations in genes associated with resistance” (2009).
